ChEMBL document CHEMBL3867454, “Corallocins A-C, Nerve Growth and Brain-Derived Neurotrophic Factor Inducing Metabolites from the Mushroom Hericium coralloides” (J Nat Prod, 2016)
Converted amounts (≈) assume the structure as drawn. The source made the active and inactive calls. The calls are words filed in the database; no cut-off is given here.

Assays:
[1] = Upregulation of NGF expression in human 1321N1 cells at 68.9 uM measured after 6 hrs by semiquantitative RT-PCR analysis relative to DMSO-control; type: functional, cell-based
Procedure, shortened: (§1)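 1321N1 astrocytes were grown to confluence on 3.5 cm plates and switched to serum-free DMEM 24 h before compound addition. Primers were specific for GAPDH, NGF (189 bp) and BDNF (101 bp). PCR programs: GAPDH 20 cycles at 60 °C annealing; NGF 30 cycles at 61 °C; BDNF 30 cycles at 58 °C. Products were run on 1% or 2% agarose, with GAPDH as loading control and identity confirmed by sequencing. n = 3 independent experiments.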

[2] = Cytotoxicity against mouse L929 cells measured after 5 days by MTT assay; type: functional, cell-based; details: L929, 120 h
Procedure, shortened: (§2)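 Compounds added from 30 μg/mL methanol stocks by serial dilution in 96-well plates. L929 was cultured in DMEM, MCF-7 and KB-3-1 in RPMI-1640, all with 10% FCS, 5% CO2, 37 °C, 5 days. Methanol was the negative control and epothilone A the positive control. IC50 values were derived from the dilution series.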

[3] = Cytotoxicity against HUVEC measured after 5 days by MTT assay; type: functional, cell-based; details: Homo sapiens, 120 h
[4] = Cytotoxicity against human MCF7 cells measured after 5 days by MTT assay; type: functional, cell-based; details: MCF7, 120 h; procedure, shortened: as §2
[5] = Cytotoxicity against human KB-3-1cells measured after 5 days by MTT assay; type: functional, cell-based; details: KB 3-1, 120 h; procedure, shortened: as §2
[6] = Antifungal activity against Mucor plumbeus MUCL 49355 measured after 20 to 24 hrs by serial dilution assay; type: functional
[7] = Increase in BDNF expression in human 1321N1 cells at 68.9 uM measured after 6 hrs by semiquantitative RT-PCR analysis relative to DMSO-control; type: functional; procedure, shortened: as §1
1321N1 (Homo sapiens) = test: Cytotoxicity against human 1321N1 cells assessed as induction of cell death measured after 24 hrs; details: pooled result: one value given for 2 cell lines, strains, targets or settings
1321-N1 [8] = test: Induction of NGF secretion in human 1321N1 cells at 57.8 uM after 48 hrs; type: functional, cell-based
1321-N1 [9] = test: Induction of NGF secretion in human 1321N1 cells at 19.6 uM after 48 hrs; type: functional, cell-based
PC-12 [10] = test: Intrinsic neurotrophic activity in rat PC12 cells in conditioned 1321N1 culture medium assessed as neurite outgrowth at 19.6 uM measured after 48 hrs by light microscopy method; type: functional, cell-based
[11] = Upregulation of NGF expression in human 1321N1 cells at 19.6 uM measured after 6 hrs by semiquantitative RT-PCR analysis relative to DMSO-control; type: functional, cell-based; procedure, shortened: as §1
[12] = Increase in BDNF expression in human 1321N1 cells at 19.6 uM measured after 6 hrs by semiquantitative RT-PCR analysis relative to DMSO-control; type: functional; procedure, shortened: as §1
[13] = Upregulation of NGF expression in human 1321N1 cells at 57.8 uM measured after 6 hrs by semiquantitative RT-PCR analysis relative to DMSO-control; type: functional, cell-based; procedure, shortened: as §1
PC-12 [14] = test: Intrinsic neurotrophic activity in rat PC12 cells in conditioned 1321N1 culture medium assessed as neurite outgrowth at 57.8 uM measured after 48 hrs by light microscopy method; type: functional, cell-based

Compound | fold change (FC) [1] | IC50 [2] [µM] | IC50 [3] [µM] | IC50 [4] [µM] | IC50 [5] [µM] | MIC [6] [µM] | fold change (FC) [7] | MNTC at 24 h (1321N1 (Homo sapiens)) [µM] | Activity (1321-N1 [8]) | Activity (1321-N1 [9]) | Activity (PC-12 [10]) | fold change (FC) [11] | fold change (FC) [12] | fold change (FC) [13] | Activity (PC-12 [14])
COc1cc2c(c(O)c1C/C=C(\C)CCC=C(C)C)CN(CCc1ccc(O)cc1)C2=O | 2 | 14.7 | 2.1 | 9.2 | 11.5 | 57.4 (≈ 25 µg/mL) | 1.5 | 68.9 | – | – | – | – | – | – | –
COc1cc2c(c(O)c1C/C=C(\C)CCC=C(C)C)CN(CCc1c[nH]c3ccccc13)C2=O | – | – | – | – | – | – | – | 19.6 | Active | Active | Active | 5 | 1.9 | – | –
COc1cc2c(c(O)c1C/C=C(\C)CC/C=C(\C)C(=O)O)COC2=O | – | – | – | – | – | – | – | 57.8 | Active | Active | – | – | – | 3 | Active
